Reference: ChEMBL document CHEMBL3108694, “Development of novel dual binders as potent, selective, and orally bioavailable tankyrase inhibitors” (J Med Chem, 2013)
Converted amounts (≈) assume the structure as drawn.

Legend:
[1] = Inhibition of TNKS in human SW480 cells assessed as degradation of total pool of beta-catenin after 40 to 48 hrs; assay type: cell-based
Method in brief: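 SW480 cells were seeded at 10 000/well in MEMα with 10% HI FBS, GlutaMAX, pyruvate and 10 mM HEPES. They were treated with a 10-point, 3-fold dilution series at 0.1% final DMSO for 40–48 h at 37 °C, then lysed. Total β-catenin was measured by MSD sandwich immunoassay (polyclonal capture, SULFO-TAG mAb detection).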

[2] = biological target: T1, Poly [ADP-ribose] polymerase tankyrase-1 (Homo sapiens, UniProt O95271); assay: Inhibition of 6x-His-tagged TNKS1 (unknown origin) after 60 mins
T1 sequence (O95271 whole entry): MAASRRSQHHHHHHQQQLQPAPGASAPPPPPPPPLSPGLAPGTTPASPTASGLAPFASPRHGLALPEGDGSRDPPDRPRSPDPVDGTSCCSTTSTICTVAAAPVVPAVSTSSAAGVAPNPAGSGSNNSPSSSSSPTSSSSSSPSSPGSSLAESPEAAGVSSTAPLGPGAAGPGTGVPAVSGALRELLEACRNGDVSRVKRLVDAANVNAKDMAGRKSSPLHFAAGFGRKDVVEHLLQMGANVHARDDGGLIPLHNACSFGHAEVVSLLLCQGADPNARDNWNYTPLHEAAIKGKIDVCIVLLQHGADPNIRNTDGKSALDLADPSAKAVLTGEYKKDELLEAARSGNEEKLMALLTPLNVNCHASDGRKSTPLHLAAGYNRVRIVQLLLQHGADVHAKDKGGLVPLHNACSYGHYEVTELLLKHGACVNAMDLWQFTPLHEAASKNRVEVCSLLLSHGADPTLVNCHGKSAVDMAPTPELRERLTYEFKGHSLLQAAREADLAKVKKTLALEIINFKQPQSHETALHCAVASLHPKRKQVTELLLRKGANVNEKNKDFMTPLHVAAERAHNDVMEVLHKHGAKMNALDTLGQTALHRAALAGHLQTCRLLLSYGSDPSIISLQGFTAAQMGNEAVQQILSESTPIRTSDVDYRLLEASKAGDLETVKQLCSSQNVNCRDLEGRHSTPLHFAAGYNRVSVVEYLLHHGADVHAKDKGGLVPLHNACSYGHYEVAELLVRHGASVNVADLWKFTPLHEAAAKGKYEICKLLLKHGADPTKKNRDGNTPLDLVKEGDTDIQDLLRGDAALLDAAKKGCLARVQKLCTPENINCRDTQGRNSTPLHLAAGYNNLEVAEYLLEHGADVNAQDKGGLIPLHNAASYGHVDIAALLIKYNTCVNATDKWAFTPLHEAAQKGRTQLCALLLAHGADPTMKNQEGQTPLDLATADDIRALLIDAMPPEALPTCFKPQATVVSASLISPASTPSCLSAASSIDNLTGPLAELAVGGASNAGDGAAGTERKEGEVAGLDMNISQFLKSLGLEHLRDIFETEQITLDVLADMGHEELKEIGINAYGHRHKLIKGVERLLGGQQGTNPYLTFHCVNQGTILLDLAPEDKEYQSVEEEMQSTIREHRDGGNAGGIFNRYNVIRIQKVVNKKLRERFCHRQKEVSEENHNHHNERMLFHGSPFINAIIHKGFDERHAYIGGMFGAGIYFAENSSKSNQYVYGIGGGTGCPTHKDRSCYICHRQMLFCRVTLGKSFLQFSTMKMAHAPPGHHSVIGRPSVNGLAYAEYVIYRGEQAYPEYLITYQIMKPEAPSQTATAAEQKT

[3] = Half life in CD-1 mouse plasma at 1 uM by LC-MS/MS analysis; assay type: ADME, cell-free
Method in brief: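 Lithium-heparinized CD-1 mouse plasma was spiked with 1 μM substrate and incubated at 37 °C for 3 h, sampling at 0, 0.167, 1, 2 and 3 h (n = 2). Samples underwent acetonitrile protein precipitation with tolbutamide as internal standard. Analysis was by reversed-phase UPLC-ESI-MS/MS in MRM mode.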

[4] = Intrinsic clearance in rat liver microsomes at 1 uM after 30 mins; assay type: ADME; conditions: read-out: CLH
Method in brief: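 Substrate depletion in rat liver microsomes: 0.25 mg protein/mL, 1 mM NADPH and 2 mM MgCl2 in 50 mM potassium phosphate, pH 7.4, prewarmed to 37 °C. Test compound was added to a final 1 μM, and parent loss was measured after 30 min at 37 °C.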

[5] = Solubility in fasted state simulated intestinal fluid at pH 6.8; assay type: ADME
[6] = Inhibition of TNKS in human SW480 cells assessed as accumulation of axin-2 into cytoplasmic foci after 24 hrs by Hoechst dye-based assay; conditions: SW480, 24 h
[7] = Fraction unbound in mouse plasma at 5 uM after 5 hrs by equilibrium dialysis method; assay type: ADME, cell-free
Method in brief: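 Mouse plasma was spiked to a final 5 μM and equilibrium-dialyzed against plasma water (ultrafiltrate) for 5 h at 37 °C in a CO2 incubator, using a rapid equilibrium dialysis device. Fraction unbound was determined in duplicate.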

[8] = AUC (0 to infinity) in CD-1 mouse at 30 mg/kg, po; assay type: ADME, organism-based; design: time infinity, dose 30 mg/kg, route oral; conditions: plasma
Method in brief: (§1)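 Male CD-1 mice given a single oral dose of 30 mg/kg. Vehicle was 10% Pluronic F68, 30% HPBCD and 60% water, pH adjusted to 10.0 with NaOH for most compounds or to 2.5 with methanesulfonic acid for one. Mean plasma PK parameters were reported.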

[9] = Inhibition of TNKS in human DLD1 cells expressing APC mutant assessed as inhibition of super-Topflash reporter gene transcription after 40 to 48 hrs by dual-glo luciferase reporter gene assay; assay type: cell-based; conditions: DLD-1
Method in brief: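 DLD-1 cells carried an 8× TCF-driven firefly luciferase and an EF1a-driven Renilla luciferase, and were seeded at 10 000/well in RPMI with 10% FBS without antibiotics. A 10-point, 3-fold dilution series starting at 10 μM was applied for 40–48 h at 37 °C. Firefly and Renilla activities were read with Dual-Glo reagents.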

[10] = Tmax in CD-1 mouse at 30 mg/kg, po; assay type: ADME, organism-based; design: dose 30 mg/kg, route oral; conditions: in vivo; method in brief: as §1
[11] = Cmax in CD-1 mouse at 30 mg/kg, po; assay type: ADME, organism-based; design: dose 30 mg/kg, route oral; conditions: in vivo; method in brief: as §1

Compound | IC50 [1] [nM] | IC50 [2] [nM] | microsomal CLint at 1 µM [4] [µL/min/mg] | also measured
N#Cc1cccc(O[C@H]2CC[C@H](NC(=O)CCSc3nc4ccccc4c(=O)[nH]3)CC2)c1 | 47.8 |  |  | 
Cn1c(-c2ccc(NC(=O)CCc3nc4ccccc4c(=O)[nH]3)cc2)nc2ccccc21 | > 10000 | 1090 |  | half-life at 1 µM [3]: > 8.33 h
O=C(CCSc1nccc(=O)[nH]1)N[C@H]1CC[C@H](c2nnc(-c3ccccc3)o2)CC1 | 2130 |  | < 14 | solubility [5]: 53 µg/mL (≈ 125 µM)
O=C(CCSc1nc2ccccc2c(=O)[nH]1)N[C@H]1CC[C@H](Oc2ccc(F)cc2)CC1 | 16.7 |  |  | 
O=C(CCCSc1nc2ccccc2c(=O)[nH]1)N[C@H]1CC[C@H](c2nnc(-c3ccccc3)o2)CC1 | 100 |  | 159 | solubility [5]: 1 µg/mL (≈ 2.04 µM)
O=C(CCc1nc2ncccc2c(=O)[nH]1)N[C@H]1CC[C@H](c2nnc(-c3ccccc3)o2)CC1 | 1950 |  | 24 | 
O=C(CSc1nc2ccccc2c(=O)[nH]1)N[C@H]1CC[C@H](c2nnc(-c3ccccc3)o2)CC1 | 91 |  | 20 | solubility [5]: 1 µg/mL (≈ 2.17 µM)
COc1ccccc1NC(=O)c1ccc(NC(=O)CCc2nc3ccccc3c(=O)[nH]2)cc1C | 3090 | 210 |  | half-life at 1 µM [3]: 0.717 h
O=C(CCc1nc2ccccc2c(=O)[nH]1)Nc1ccc(-c2nc3ccccc3o2)cc1 | 7720 | 860 |  | 
O=C(CCSc1nc2ccccc2c(=O)[nH]1)N[C@H]1CC[C@H](Oc2ccccn2)CC1 | 15.4 |  |  | 
N#Cc1cc(O[C@H]2CC[C@H](NC(=O)CCSc3nc4ccccc4c(=O)[nH]3)CC2)ccc1Cl | 24.2 |  |  | 
O=C(CCSc1nc2ccccc2c(=O)[nH]1)N[C@H]1CC[C@H](Oc2cccc(Cl)c2)CC1 | 120 |  |  | 
O=C(CCc1nc2ccccc2c(=O)[nH]1)N[C@H]1CC[C@H](c2nnc(-c3ccccc3)o2)CC1 | 80 |  | < 14 | solubility [5]: 16.2 µg/mL (≈ 36.5 µM); half-life at 1 µM [3]: > 8.33 h; EC50 [6]: 640 nM
Cc1ccnc2c(NC(=O)c3ccc(N4C(=O)[C@@H]5[C@H](C4=O)[C@@H]4C=C[C@H]5C4)cc3)cccc12 |  | 160 |  | 
COc1ccccc1NC(=O)[C@H]1CC[C@H](NC(=O)CCc2nc3ccccc3c(=O)[nH]2)CC1 | 300 | 31 |  | half-life at 1 µM [3]: > 16.7 h
O=C(CCc1nc2ccccc2c(=O)[nH]1)Nc1ccc(-c2nnc(-c3ccccc3)o2)cc1 | 410 |  |  | half-life at 1 µM [3]: 2.03 h; EC50 [6]: 2450 nM

Compound | IC50 [1] [nM] | IC50 [2] [nM] | microsomal CLint at 1 µM [4] [µL/min/mg] | also measured
O=C(C[C@H]1CCCN1Cc1nc2ccccc2c(=O)[nH]1)N[C@H]1CC[C@H](c2nnc(-c3ccccc3)o2)CC1 | 500 |  | > 399 | solubility [5]: 42 µg/mL (≈ 81.9 µM)
O=C(CCc1nc2ccccc2c(=O)[nH]1)Nc1ccc(-c2nc(-c3ccccc3)c[nH]2)cc1 |  | > 46000 |  | 
O=C(CCc1nc2c(c(=O)[nH]1)CCCN2)N[C@H]1CC[C@H](c2nnc(-c3ccccc3)o2)CC1 | 1020 |  | < 14 | 
N#Cc1ccc(O[C@H]2CC[C@H](NC(=O)CCSc3nc4ccccc4c(=O)[nH]3)CC2)cc1Cl | 8.1 |  |  | fraction unbound at 5 h, 5 µM [7]: 0.002; AUC(0-inf) [8]: 100 µM·h; IC50 [9]: 1.1 nM; Tmax [10]: 1.58 h; EC50 [6]: 8.4 nM; Cmax [11]: 15.1 µM
COc1ccccc1NC(=O)[C@H]1CC[C@@H](NC(=O)CCc2nc3ccccc3c(=O)[nH]2)CC1 |  | 7460 |  | half-life at 1 µM [3]: > 16.7 h
O=C(CCc1nc2ccccc2c(=O)[nH]1)Nc1ccc(-c2c[nH]c(-c3ccccc3)n2)cc1 | > 10000 | 640 |  | half-life at 1 µM [3]: 0.883 h
O=C(CCSc1nc2c(c(=O)[nH]1)CCCC2)N[C@H]1CC[C@H](c2nnc(-c3ccccc3)o2)CC1 | 11 |  | 60 | fraction unbound at 5 h, 5 µM [7]: 0.012; solubility [5]: 8 µg/mL (≈ 16.7 µM); AUC(0-inf) [8]: 5.3 µM·h; IC50 [9]: 1.3 nM; Tmax [10]: 3.23 h; EC50 [6]: 14 nM; Cmax [11]: 3.6 µM
O=C(N[C@H]1CC[C@H](c2nnc(-c3ccccc3)o2)CC1)[C@@H]1CCCN(Cc2nc3ccccc3c(=O)[nH]2)C1 | 1170 |  | 206 | solubility [5]: 43 µg/mL (≈ 83.9 µM)
COc1ccccc1NS(=O)(=O)c1ccc(NC(=O)CCc2nc3ccccc3c(=O)[nH]2)cc1 |  | > 46000 |  | 
O=C(CCSc1nc2ccccc2c(=O)[nH]1)N[C@H]1CC[C@H](Oc2ccc(Cl)cc2)CC1 | 20 |  |  | 
COc1ccccc1N(C)C(=O)c1ccc(NC(=O)CCc2nc3ccccc3c(=O)[nH]2)cc1 | 5680 | 400 |  | half-life at 1 µM [3]: 0.633 h
O=C(CCc1nc2ccccc2c(=O)[nH]1)Nc1ccc(-c2csc(-c3ccccc3)n2)cc1 |  | > 46000 |  | 
O=C(CCc1nc2ccccc2c(=O)[nH]1)Nc1ccc(-c2nc(-c3ccccc3)no2)cc1 |  | > 46000 |  | 
COc1cccc(C)c1NC(=O)c1ccc(NC(=O)CCc2nc3ccccc3c(=O)[nH]2)cc1 |  | 1750 |  | half-life at 1 µM [3]: 4.5 h
O=C(CCCc1nc2ccccc2c(=O)[nH]1)N[C@H]1CC[C@H](c2nnc(-c3ccccc3)o2)CC1 | 17 |  | 20 | solubility [5]: 11 µg/mL (≈ 24 µM)
